The text below walks through data of PubChem BioAssay.

Active and inactive are the calls of the source.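 The calls were made as follows: active = mean duplicate activation above the buffer control mean plus 5 SD of those controls; inactive = the rest.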

Chain of Potassium voltage-gated channel subfamily E member 1 (Homo sapiens) + Potassium voltage-gated channel subfamily KQT member 1 (Homo sapiens) (P51787 whole entry, looked up): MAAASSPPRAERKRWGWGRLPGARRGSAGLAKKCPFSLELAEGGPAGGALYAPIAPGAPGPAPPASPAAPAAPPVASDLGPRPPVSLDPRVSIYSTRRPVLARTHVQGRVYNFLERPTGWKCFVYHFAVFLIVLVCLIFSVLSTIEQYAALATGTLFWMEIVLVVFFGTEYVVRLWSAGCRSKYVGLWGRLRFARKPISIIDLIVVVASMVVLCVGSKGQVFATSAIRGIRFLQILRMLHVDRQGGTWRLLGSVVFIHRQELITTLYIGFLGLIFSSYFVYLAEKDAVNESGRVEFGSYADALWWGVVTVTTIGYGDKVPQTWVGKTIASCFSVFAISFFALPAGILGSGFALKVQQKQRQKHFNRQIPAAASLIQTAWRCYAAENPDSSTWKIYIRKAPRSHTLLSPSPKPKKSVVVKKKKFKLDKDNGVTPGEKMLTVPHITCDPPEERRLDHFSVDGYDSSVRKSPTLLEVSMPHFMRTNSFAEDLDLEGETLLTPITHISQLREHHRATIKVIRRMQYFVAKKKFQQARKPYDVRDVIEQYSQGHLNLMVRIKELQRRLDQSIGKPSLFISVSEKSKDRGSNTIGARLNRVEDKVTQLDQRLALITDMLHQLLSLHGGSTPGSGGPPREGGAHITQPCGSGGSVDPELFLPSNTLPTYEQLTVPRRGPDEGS

In the assay the target is Potassium voltage-gated channel subfamily E member 1 (Homo sapiens) + Potassium voltage-gated channel subfamily KQT member 1 (Homo sapiens) (UniProt P15382+P51787). In words: KCNQ1/KCNE1 complex potentiators, confirmation, selectivity assay for KCNQ1 potentiator project, thallium flux, CHO-K1 KCNQ1/E1 cells (AID 493186). As to conditions: FluxOR thallium flux, at 10 µM. The essentials:
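Material: CHO-K1 cells with KCNQ1/E1 / Timing: dye 90 min, compound 20 min, room temperature / Technique: kinetic thallium-sensitive FluxOR dye fluorescence / Read-out: percent activation scaled between buffer and R-L3 ratio signals / Replicates: tested in duplicate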
As for `O=C(NC(=S)Nc1nc2c(ccc3ccccc32)s1)c1cccs1`, the result was inactive. In the case of `O=C(OCc1ccccc1)C1=NNC2C(=O)N(c3ccccc3)C(=O)C12` (centres undefined), the outcome was inactive. The entry for `COc1ccc(C2c3ccc4ccccc4c3Oc3ncn(CCCO)c(=N)c32)cc1OC` (centres undefined) is “inactive”; for `CCS(=O)(=O)N1Cc2ccccc2CC1C(=O)Nc1cccc(S(=O)(=O)N(C)C)c1` (centres undefined) it is “inactive”; for `O=C(NC(=S)NC1CCCc2ccccc21)c1ccc(F)cc1` (centres undefined) it is “inactive”. In the case of `O=C(c1nnsc1S(=O)c1ccc(Cl)cc1)N1CCOCC1` (centres undefined), the result was inactive. With `CC1(c2ccc(OC(F)F)cc2)NC(=O)N(CC(=O)Nc2ccccc2)C1=O` (centres undefined) the entry was “inactive”.

On to `Cc1ccc(-c2nn(-c3ccccc3)cc2/C=N/n2c(-c3cccs3)n[nH]c2=S)cc1`, for which the outcome was inactive. Consider `COc1ccc(OC)c(Nc2cc3ccccc3c(=O)[nH]2)c1`, for which the outcome was inactive. As for `Cc1ccc(/C=C2\SC(=S)N(NS(=O)(=O)c3ccc(C)cc3)C2=O)cc1`, the outcome was inactive. On to `COCC(=O)Nc1nnc(SCC(=O)N2C(C)CCCC2C)s1` (centres undefined), for which the outcome was inactive.

On to `S=c1[nH]nc(-c2ccccc2)n1/N=C/c1ccc(-c2ccccc2Cl)o1`, for which the result was inactive. Turning to `COc1cccc(CN2CCN(Cc3cc4ccccc4[nH]3)CC2CCO)c1` (centres undefined), the result was inactive. `CC(C)COc1ccc(-c2nn(-c3ccccc3)cc2C(=O)Nc2nccs2)cc1`: the outcome was inactive.
